Laboratory results taken from ChEMBL document CHEMBL1138854, “Synthesis and antitumor activity of guanylhydrazones from 6-(2,4-dichloro-5-nitrophenyl)imidazo[2,1-b]thiazoles and 6-pyridylimidazo[2,1-b]thiazoles(1)” (2006).
Several values for one entry are separate records, joined by “and”; a condition that tells them apart may be missing. Equal entries are not always repeated.

What was measured:
[1] = Antitumor activity against leukemia cell lines of the NCI60 panel; format: functional; settings: Homo sapiens; for TGI: read-out: pTGI (converted)
How it was run: (§1)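 Run by NCI in the 60-cell-line panel (details in Supporting Information). Highest concentration 10^-4 M unless noted (one case 10-2.6 M). Values expressed as -log molar concentration giving 50% growth inhibition (pGI50), total cytostasis (pTGI) or 50% cell kill (pLC50); only values >4.00 reported; mean graph midpoint is the calculated panel mean.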

NSCLC = test: Antitumor activity against NSCLC cell lines of the NCI60 panel; format: functional; settings: Homo sapiens; for TGI: read-out: pTGI (converted); how it was run: as §1
[2] = Antitumor activity against colon cell lines of the NCI60 panel; format: functional; settings: Homo sapiens; for TGI: read-out: pTGI (converted); how it was run: as §1
[3] = Antitumor activity against CNS cell lines of the NCI60 panel; format: functional; settings: Homo sapiens; for TGI: read-out: pTGI (converted); how it was run: as §1
[4] = Antitumor activity against melanoma cell lines of the NCI60 panel; format: functional; settings: Homo sapiens; for TGI: read-out: pTGI (converted); how it was run: as §1
[5] = Antitumor activity against ovarian cell lines of the NCI60 panel; format: functional; settings: Homo sapiens; for TGI: read-out: pTGI (converted); how it was run: as §1
[6] = Antitumor activity against renal cell lines of the NCI60 panel; format: functional, Homo sapiens; settings: for GI50 / TGI: Homo sapiens, renal; for TGI: read-out: pTGI (converted); how it was run: as §1
[7] = Antitumor activity against prostate cell lines of the NCI60 panel; format: functional; settings: Homo sapiens; for TGI: read-out: pTGI (converted); how it was run: as §1
[8] = Antitumor activity against breast cell lines of the NCI60 panel; format: functional; settings: Homo sapiens; for TGI: read-out: pTGI (converted); how it was run: as §1

## Cc1sc2nc(-c3ccncc3)c(/C=N/NC(=N)N)n2c1C
[1]
  GI50: 30.2 µM
  TGI: 95.5 µM
NSCLC
  GI50: 38.9 µM
  TGI: 97.7 µM
[2]
  GI50: 35.5 µM
  TGI: 79.4 µM
[3]
  GI50: 38.9 µM
  TGI: 93.3 µM
[4]
  GI50: 38 µM
  TGI: 83.2 µM
[5]
  GI50: 53.7 µM
  TGI: 97.7 µM
[6]
  GI50: 39.8 µM
  TGI: 89.1 µM
[7]
  GI50: 55 µM
[8]
  GI50: 43.7 µM
  TGI: 91.2 µM

## Cc1csc2nc(-c3cc([N+](=O)[O-])c(Cl)cc3Cl)c(/C=N/N=C(N)N)n12
[1]
  GI50: 2.51 µM
  TGI: 25.7 µM
NSCLC
  GI50: 17 µM
  TGI: 35.5 µM
[2]
  GI50: 15.1 µM
  TGI: 33.1 µM
[3]
  GI50: 17.8 µM
  TGI: 34.7 µM
[4]
  GI50: 16.2 µM
  TGI: 31.6 µM
[5]
  GI50: 17 µM
  TGI: 37.2 µM
[6]
  GI50: 17 µM
  TGI: 33.1 µM
[7]
  GI50: 16.6 µM
  TGI: 35.5 µM
[8]
  GI50: 15.5 µM
  TGI: 32.4 µM

## Cc1sc2nc(-c3cc([N+](=O)[O-])c(Cl)cc3Cl)c(/C=N/NC(=N)N)n2c1C
[1]
  GI50: 2.09 µM
  TGI: 22.4 µM
NSCLC
  GI50: 11 µM
  TGI: 47.9 µM
[2]
  GI50: 4.27 µM
  TGI: 29.5 µM
[3]
  GI50: 11.2 µM
  TGI: 67.6 µM
[4]
  GI50: 5.01 µM
  TGI: 16.2 µM
[5]
  GI50: 5.25 µM
  TGI: 24 µM
[6]
  GI50: 8.71 µM
[7]
  GI50: 9.12 µM
  TGI: 38 µM
[8]
  GI50: 7.24 µM
  TGI: 35.5 µM

## CC(/C=N/NC(=N)N)=N\NC(=N)N [MITOGUAZONE]
[1]
  GI50: 7.94 µM
  TGI: 631 µM
NSCLC
  GI50: 25.1 µM
  TGI: 316 µM
[2]
  GI50: 12.6 µM
  TGI: 501 µM
[3]
  GI50: 20 µM
  TGI: 251 µM
[4]
  GI50: 39.8 µM
  TGI: 316 µM
[5]
  GI50: 15.8 µM
  TGI: 316 µM
[6]
  LC50: 501 µM and 2000 µM
  GI50: 20 µM
[7]
  GI50: 100 µM
  TGI: 1580 µM
[8]
  GI50: 15.8 µM
  TGI: 316 µM
